Data on eleven compounds can be found in ChEMBL document CHEMBL3232914, “Ultrasound promoted one pot synthesis of novel fluorescent triazolyl spirocyclic oxindoles using DBU based task specific ionic liquids and their antimicrobial activity” (2014).

The test system of experiment [1] is Saccharomyces cerevisiae. The experiment is described as follows: Antifungal activity against Saccharomyces cerevisiae MTCC 170 assessed as growth inhibition at 4 mg/mL after 24 hrs by agar well diffusion method. It counts as functional. To be noted: MTCC 170, 24 h, read-out: DIZ. A digest of the protocol:
(§1)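 Agar wells 8 mm in diameter. The read-out is the diameter of the growth inhibition zone in mm, including the well, given as the mean of three replicates.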
In general terms: A growth-free zone around the sample is the usual read-out of agar diffusion tests.

Experiment [2] concerns Bacillus subtilis. The experiment is described as follows: Antibacterial activity against Bacillus subtilis MTCC 121 assessed as growth inhibition at 4 mg/mL after 24 hrs by agar well diffusion method. The experiment is classed as functional. The conditions noted are these: MTCC 121, 24 h, read-out: DIZ. In a few lines:
as §1

Experiment [3] deals with Escherichia coli. Briefly: Antibacterial activity against Escherichia coli MTCC 1652 assessed as growth inhibition at 4 mg/mL after 24 hrs by agar well diffusion method. The experiment is classed as functional, organism-based. A digest of the protocol: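 Agar well diffusion with 8 mm wells. The inhibition zone diameter is reported in mm, with the well diameter included. Values are means of three replicates.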

Experiment [4] relates to Candida albicans. Briefly: Antifungal activity against Candida albicans MTCC 227 assessed as growth inhibition by macrodilution tube method. The experiment is classed as functional. In a few lines:
(§2)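 The MIC against the yeasts was determined with amphotericin-B as the reference standard drug.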

The subject of experiment [5] is Bacillus subtilis. The experiment is described as follows: Bactericidal activity against Bacillus subtilis MTCC 121 after 24 hrs. It counts as functional. The conditions noted are these: MTCC 121, 24 h.
Experiment [6] has as its system Staphylococcus aureus. The experiment is described as follows: Antibacterial activity against Staphylococcus aureus MTCC 96 assessed as growth inhibition at 4 mg/mL after 24 hrs by agar well diffusion method. It counts as functional. To be noted: MTCC 96, 24 h, read-out: DIZ. In a few lines:
as §1

Experiment [7] relates to Saccharomyces cerevisiae. The experiment is described as follows: Antifungal activity against Saccharomyces cerevisiae MTCC 170 assessed as growth inhibition by macrodilution tube method. The experiment is classed as functional. A digest of the protocol:
as §2

In experiment [8] the test system is Bacillus subtilis. Briefly: Antibacterial activity against Bacillus subtilis MTCC 121 assessed as growth inhibition after 24 hrs by macrodilution tube method. It counts as functional. The conditions noted are these: MTCC 121, 24 h.
Experiment [9] concerns Candida albicans. Briefly: Antifungal activity against Candida albicans MTCC 227 assessed as growth inhibition at 4 mg/mL after 24 hrs by agar well diffusion method. It counts as functional. The conditions noted are these: MTCC 227, 24 h, read-out: DIZ. A digest of the protocol:
as §1

For experiment [10], the system named is Staphylococcus aureus. The experiment is described as follows: Antibacterial activity against Staphylococcus aureus MTCC 96 assessed as growth inhibition after 24 hrs by macrodilution tube method. The experiment is classed as functional. To be noted: MTCC 96, 24 h.
The test system of experiment [11] is Staphylococcus aureus. Briefly: Bactericidal activity against Staphylococcus aureus MTCC 96 after 24 hrs. It counts as functional. The conditions noted are these: MTCC 96, 24 h.
The test system of experiment [12] is Pseudomonas aeruginosa. To be noted: MTCC 741, 4 mg/mL.

Values after ≈ are worked out from the molar mass of the structure shown. Active and inactive are the calls of the source.

What is called MIC is the smallest concentration in the dilution series that meets the test's criterion for growth inhibition. As a reminder, the MBC is the lowest tested concentration that kills the bacteria rather than only halting them. Read a high MBC as weaker bactericidal potency. With `Cn1c2c(c(=O)n(C)c1=O)C1(C(=O)N(Cc3cn(-c4ccc([N+](=O)[O-])cc4)nn3)c3ccccc31)C(C#N)=C(N)O2` (centres undefined), the zone of inhibition at 4000 µg/mL in [1] was found to be 13.6 mm; in [2], 18.6 mm; in [6], 15.3 mm; in experiment [9] it was 12.6 mm. For the same compound, the “diameter of the inhibition zone (DIZ)” value in experiment [3] was “inactive”. The MIC amounted to 512 µg/mL (≈ 925 µM) in experiment [4], 512 µg/mL (≈ 925 µM) in experiment [7], 64 µg/mL (≈ 116 µM) in experiment [8] and 128 µg/mL (≈ 231 µM) in experiment [10]. For the same compound, the results for the MBC in experiment [5] and in experiment [11] were 128 µg/mL (≈ 231 µM) and 512 µg/mL (≈ 925 µM), respectively. Further, in experiment [12], the DIZ result was “inactive”.
For the compound `N#CC1=C(N)OC2=C(C(=O)CCC2)C12C(=O)N(Cc1cn(-c3ccc([N+](=O)[O-])cc3)nn1)c1ccccc12` (centres undefined), the zone of inhibition at 4000 µg/mL in [1] was 13.6 mm; in [2] it was 18.6 mm; in [6] it was 17.6 mm; in experiment [9], 12.3 mm. Besides, in [3], the “diameter of the inhibition zone (DIZ)” value was “inactive”. Moreover, the MIC in experiment [4] was 512 µg/mL (≈ 1000 µM); in [7], 256 µg/mL (≈ 502 µM); in experiment [8], 128 µg/mL (≈ 251 µM); in experiment [10], 128 µg/mL (≈ 251 µM). Also, the MBC in experiment [5] and in experiment [11] was 256 µg/mL (≈ 502 µM) each time. Besides, the DIZ entry in experiment [12] is “inactive”.
Consider `Cc1ccc(-n2cc(CN3C(=O)C4(C(C#N)=C(N)OC5=C4C(=O)CCC5)c4ccccc43)nn2)cc1` (centres undefined), for which the zone of inhibition at 4000 µg/mL in experiment [1] is 15.6 mm; in experiment [2] it was 16.3 mm; in [6] it was 13.6 mm; in experiment [9], 14.3 mm. Further, the “diameter of the inhibition zone (DIZ)” value in experiment [3] was “inactive”. Also, the MIC in experiment [4] came out at 128 µg/mL (≈ 267 µM); in [7], 128 µg/mL (≈ 267 µM); in experiment [8], 128 µg/mL (≈ 267 µM); in experiment [10] it was 256 µg/mL (≈ 535 µM). Moreover, the MBC in [5] amounted to 128 µg/mL (≈ 267 µM); in experiment [11] it was 512 µg/mL (≈ 1070 µM). In addition, the DIZ result in experiment [12] is “inactive”.
Take `CC1(C)CC(=O)C2=C(C1)OC(N)=C(C#N)C21C(=O)N(Cc2cn(-c3cccc(Cl)c3)nn2)c2ccccc21` (centres undefined): the zone of inhibition at 4000 µg/mL in experiment [1] is 13.6 mm; in experiment [2] it was 20.6 mm; in experiment [6] it was 19.3 mm; in [9], 12.3 mm. Moreover, in [3], the “diameter of the inhibition zone (DIZ)” value is “inactive”. Moreover, the MIC was 512 µg/mL (≈ 972 µM) in experiment [4], 256 µg/mL (≈ 486 µM) in experiment [7], 32 µg/mL (≈ 60.7 µM) in experiment [8] and 64 µg/mL (≈ 121 µM) in experiment [10]. The MBC in experiment [5] and in experiment [11] was 128 µg/mL (≈ 243 µM) each time. Besides, the DIZ entry in [12] is “inactive”.
Consider `CC1(C)CC(=O)C2=C(C1)OC(N)=C(C#N)C21C(=O)N(Cc2cn(-c3ccccc3)nn2)c2ccccc21` (centres undefined), for which the zone of inhibition at 4000 µg/mL was found to be 14.3 mm in experiment [1], 16.3 mm in experiment [2], 14.6 mm in experiment [6] and 13.3 mm in experiment [9]. In addition, the “diameter of the inhibition zone (DIZ)” value in experiment [3] was “inactive”. Further, the MIC was 256 µg/mL (≈ 520 µM) in experiment [4], 256 µg/mL (≈ 520 µM) in experiment [7], 128 µg/mL (≈ 260 µM) in experiment [8] and 128 µg/mL (≈ 260 µM) in experiment [10]. Further, the values for the MBC in experiment [5] and in experiment [11] were 256 µg/mL (≈ 520 µM) and 128 µg/mL (≈ 260 µM), respectively. For the same compound, the DIZ entry in experiment [12] was “inactive”.
As to `N#CC1=C(N)OC2=C(C(=O)CCC2)C12C(=O)N(Cc1cn(-c3ccc(Br)cc3)nn1)c1ccccc12` (centres undefined), the zone of inhibition at 4000 µg/mL in [1] was 14.3 mm; in experiment [2], 20.3 mm; in experiment [6], 18.6 mm; in experiment [9], 12.6 mm. Further, the “diameter of the inhibition zone (DIZ)” value in [3] was “inactive”. The MIC in experiment [4] came out at 512 µg/mL (≈ 942 µM); in [7], 256 µg/mL (≈ 471 µM); in experiment [8], 32 µg/mL (≈ 58.9 µM); in experiment [10] it was 64 µg/mL (≈ 118 µM). Moreover, the figures for the minimal bactericidal concentration (MBC) in experiment [5] and in experiment [11] were 128 µg/mL (≈ 236 µM) and 64 µg/mL (≈ 118 µM), respectively. Also, the DIZ result in experiment [12] was “inactive”.
With `COc1ccc(-n2cc(CN3C(=O)C4(C(C#N)=C(N)OC5=C4C(=O)CCC5)c4ccccc43)nn2)cc1` (centres undefined), the zone of inhibition at 4000 µg/mL in [1] is 16.3 mm; in experiment [2], 15.6 mm; in experiment [6], 14 mm; in [9], 16 mm. Moreover, in [3], the “diameter of the inhibition zone (DIZ)” value was “inactive”. Besides, the MIC in [4] is 128 µg/mL (≈ 259 µM); in experiment [7] it was 64 µg/mL (≈ 129 µM); in [8] it was 32 µg/mL (≈ 64.7 µM); in experiment [10] it was 64 µg/mL (≈ 129 µM). Besides, the values for the MBC in experiment [5] and in [11] were 128 µg/mL (≈ 259 µM) and 512 µg/mL (≈ 1040 µM), respectively. Further, in [12], the DIZ result was “inactive”.
For the compound `Cc1ccc(-n2cc(CN3C(=O)C4(C(C#N)=C(N)Oc5c4c(=O)n(C)c(=O)n5C)c4ccccc43)nn2)cc1` (centres undefined), the zone of inhibition at 4000 µg/mL in experiment [1] was 14.3 mm; in experiment [2], 16.3 mm; in experiment [6], 14.3 mm; in experiment [9], 12.3 mm. Besides, the “diameter of the inhibition zone (DIZ)” value in experiment [3] is “inactive”. Besides, the MIC in experiment [4] is 512 µg/mL (≈ 980 µM); in experiment [7], 256 µg/mL (≈ 490 µM); in experiment [8], 128 µg/mL (≈ 245 µM); in experiment [10], 128 µg/mL (≈ 245 µM). The MBC amounted to 128 µg/mL (≈ 245 µM) in [5] and 256 µg/mL (≈ 490 µM) in experiment [11]. For the same compound, in [12], the DIZ result is “inactive”.
As for `COc1ccc(-n2cc(CN3C(=O)C4(C(C#N)=C(N)Oc5c4c(=O)n(C)c(=O)n5C)c4ccccc43)nn2)cc1` (centres undefined), the zone of inhibition at 4000 µg/mL is 17.6 mm in experiment [1], 17.6 mm in experiment [2], 15.3 mm in experiment [6] and 14.6 mm in experiment [9]. In experiment [3], the “diameter of the inhibition zone (DIZ)” value is “inactive”. Besides, the MIC in experiment [4] was found to be 128 µg/mL (≈ 238 µM); in experiment [7], 64 µg/mL (≈ 119 µM); in experiment [8], 128 µg/mL (≈ 238 µM); in experiment [10], 256 µg/mL (≈ 475 µM). The MBC in experiment [5] turned out to be 256 µg/mL (≈ 475 µM); in experiment [11], 512 µg/mL (≈ 951 µM). In [12], the DIZ result is “inactive”.
Regarding `C[C@@H]1[C@H](O)[C@@H](C)/C=C/C=C/C=C/C=C/C=C/C=C/C=C/[C@H](O[C@@H]2O[C@H](C)[C@@H](O)[C@H](N)[C@@H]2O)C[C@@H]2O[C@](O)(C[C@@H](O)C[C@@H](O)[C@H](O)CC[C@@H](O)C[C@@H](O)CC(=O)O[C@H]1C)C[C@H](O)[C@H]2C(=O)O` [AMPHOTERICIN B], the zone of inhibition at 4000 µg/mL in experiment [1] came to 18.3 mm; in experiment [9], 17.6 mm. For the same compound, the MIC in experiment [4] and in experiment [7] was 100 µg/mL (≈ 108 µM) throughout.
Consider `CC1(C)CC(=O)C2=C(C1)OC(N)=C(C#N)C21C(=O)N(Cc2cn(-c3ccc(F)c(Cl)c3)nn2)c2ccccc21` (centres undefined), for which the zone of inhibition at 4000 µg/mL in [1] was determined as 14.3 mm; in experiment [2] it was 21.3 mm; in [6], 19.6 mm; in experiment [9], 13.6 mm. For the same compound, the “diameter of the inhibition zone (DIZ)” value in experiment [3] was “inactive”. The MIC in experiment [4] stood at 256 µg/mL (≈ 470 µM); in experiment [7] it was 256 µg/mL (≈ 470 µM); in experiment [8], 32 µg/mL (≈ 58.7 µM); in [10], 64 µg/mL (≈ 117 µM). Further, the MBC in experiment [5] and in experiment [11] was 128 µg/mL (≈ 235 µM) each time. Also, in experiment [12], the DIZ entry was “inactive”.
